Measurements published in ChEMBL document CHEMBL1759832, “Discovery of torezolid as a novel 5-hydroxymethyl-oxazolidinone antibacterial agent” (Eur J Med Chem, 2011).
In brackets after ≈: the same amount, converted by molar mass.

Experiments:
Staphylococcus aureus [1] = assay: Antibacterial activity against methicillin-resistant Staphylococcus aureus by agar dilution method; type: functional
Method in brief: (§1)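 MIC by CLSI agar dilution on Mueller-Hinton agar for S. aureus (MSSA, MRSA) and Enterococcus faecium (VRE).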

Enterococcus = assay: Antibacterial activity against vancomycin-resistant Enterococcus by agar dilution method; type: functional; method in brief: as §1
Staphylococcus aureus [2] = assay: Antibacterial activity against methicillin-susceptible Staphylococcus aureus Smith infected po dosed ICR mouse assessed as protection against mouse mortality administered 1 hr after infection measured up to 7 days; type: functional
Method in brief: (§2)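 Male outbred ICR mice (4-week-old, 18-20 g) infected intraperitoneally with S. aureus Smith, 2.9 × 10⁷ CFU/mouse in 5% mucin. Compounds given orally or intravenously 1 h after infection, eight mice per group. Mortality followed for 7 days. ED50 taken as the dose protecting 50% of infected mice from death.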

Haemophilus influenzae = assay: Antibacterial activity against Haemophilus influenzae by agar dilution method; type: functional
Method in brief: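 CLSI agar dilution; Haemophilus test medium used for H. influenzae; read-out MIC.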

Staphylococcus aureus [3] = assay: Antibacterial activity against methicillin-susceptible Staphylococcus aureus by agar dilution method; type: functional; method in brief: as §1
[4] = Chemical stability of compound in distilled water assessed as compound remaining at 100 ug/ml after 8 hrs; type: physicochemical
[5] = Chemical stability of compound in distilled water assessed as compound remaining at pH 5 at 100 ug/ml after 8 hrs; type: physicochemical; conditions: buffer, pH 5, 8 h
[6] = Chemical stability of compound in distilled water assessed as compound remaining at pH 3 at 100 ug/ml after 8 hrs; type: physicochemical; conditions: buffer, pH 3, 8 h
[7] = Chemical stability of compound in distilled water assessed as compound remaining at pH 7 at 100 ug/ml after 8 hrs; type: physicochemical; conditions: buffer, pH 7, 8 h
[8] = Aqueous solubility of compound in distilled water; type: physicochemical
Method in brief: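 Water added stepwise with repeated vortexing until solution turned transparent; solubility = amount dissolved divided by total distilled water volume in the final clear solution; triplicate, averaged.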

Streptococcus pneumoniae = assay: Antibacterial activity against penicillin-resistant Streptococcus pneumoniae by agar dilution method; type: functional
Staphylococcus aureus [9] = assay: Antibacterial activity against methicillin-resistant Staphylococcus aureus Smith infected po dosed ICR mouse assessed as protection against mouse mortality administered 1 hr after infection measured up to 7 days; type: functional; method in brief: as §2
Staphylococcus aureus [10] = assay: Antibacterial activity against methicillin-sensitive Staphylococcus aureus Smith infected iv dosed ICR mouse assessed as protection against mouse mortality administered 1 hr after infection measured up to 7 days; type: functional; method in brief: as §2
Staphylococcus aureus [11] = assay: Antibacterial activity against methicillin-sensitive Staphylococcus aureus Smith infected po dosed ICR mouse assessed as protection against mouse mortality administered 1 hr after infection measured up to 7 days; type: functional; method in brief: as §2
Staphylococcus aureus [12] = assay: Antibacterial activity against methicillin-resistant Staphylococcus aureus Smith infected iv dosed ICR mouse assessed as protection against mouse mortality administered 1 hr after infection measured up to 7 days; type: functional; method in brief: as §2
[13] = Oral bioavailability in ICR mouse at 10 mg/kg by LC/MS/MS analysis; type: ADME, organism-based; conditions: in vivo
Method in brief: (§3)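 Single 10 mg/kg dose given orally by feeding tube or iv via tail vein to male ICR mice (4-week-old, 18-20 g). Plasma acidified with 1 N HCl, stored at -70 °C, analysed by LC/MS/MS. Parameters from mean plasma concentrations. For prodrug dosing, values are based on the active parent detected.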

[14] = AUC in ICR mouse at 10 mg/kg, po by LC/MS/MS analysis; type: ADME, organism-based; set-up: dose 10 mg/kg, route oral; conditions: plasma; method in brief: as §3
[15] = AUC in ICR mouse at 10 mg/kg, iv by LC/MS/MS analysis; type: ADME, organism-based; set-up: dose 10 mg/kg, route intravenous; conditions: plasma; method in brief: as §3
[16] = Tmax in ICR mouse at 10 mg/kg, po by LC/MS/MS analysis; type: ADME, organism-based; set-up: dose 10 mg/kg, route oral; conditions: in vivo; method in brief: as §3
[17] = Volume of distribution at steady state in ICR mouse at 10 mg/kg, iv by LC/MS/MS analysis; type: ADME, organism-based; set-up: dose 10 mg/kg, route intravenous; conditions: in vivo, read-out: Vdss; method in brief: as §3
[18] = Half life in ICR mouse at 10 mg/kg, iv by LC/MS/MS analysis; type: ADME, organism-based; set-up: dose 10 mg/kg, route intravenous; conditions: in vivo; method in brief: as §3
[19] = Half life in ICR mouse at 10 mg/kg, po by LC/MS/MS analysis; type: ADME, organism-based; set-up: dose 10 mg/kg, route oral; conditions: in vivo; method in brief: as §3
[20] = Cmax in ICR mouse at 10 mg/kg, po by LC/MS/MS analysis; type: ADME, organism-based; set-up: dose 10 mg/kg, route oral; conditions: in vivo; method in brief: as §3
[21] = Clearance in ICR mouse at 10 mg/kg, iv by LC/MS/MS analysis; type: ADME, organism-based; set-up: dose 10 mg/kg, route intravenous; conditions: in vivo; method in brief: as §3

SMILES	MIC (Staphylococcus aureus [1]) [µg/mL]	MIC (Enterococcus) [µg/mL]	ED50 (Staphylococcus aureus [2]) [mg/kg]	MIC (Haemophilus influenzae) [µg/mL]	MIC (Staphylococcus aureus [3]) [µg/mL]	Stability [4] [%]	Stability [5] [%]	Stability [6] [%]	Stability [7] [%]	also measured
Cc1nnc(-c2ccc(-c3ccc(N4C[C@H](CO)OC4=O)cc3F)cn2)o1	0.5 (≈ 1.35 µM)	0.5 (≈ 1.35 µM)	4.2	4 (≈ 10.8 µM)	0.5 (≈ 1.35 µM)	–	–	–	–	–
Cn1nnc(-c2ccc(-c3ccc(N4C[C@H](COc5ccon5)OC4=O)cc3F)cn2)n1	0.5 (≈ 1.14 µM)	0.25 (≈ 0.572 µM)	> 30	–	0.5 (≈ 1.14 µM)	–	–	–	–	–
Cn1nnc(-c2ccc(-c3ccc(N4C[C@H](CF)OC4=O)cc3F)cn2)n1	1 (≈ 2.69 µM)	1 (≈ 2.69 µM)	–	64 (≈ 172 µM)	1 (≈ 2.69 µM)	–	–	–	–	–
COC[C@H]1CN(c2ccc(-c3ccc(-c4nnn(C)n4)nc3)c(F)c2)C(=O)O1	2 (≈ 5.2 µM)	2 (≈ 5.2 µM)	–	–	2 (≈ 5.2 µM)	–	–	–	–	–
CNC[C@H]1CN(c2ccc(-c3ccc(-c4nnn(C)n4)nc3)c(F)c2)C(=O)O1	4 (≈ 10.4 µM)	4 (≈ 10.4 µM)	–	–	4 (≈ 10.4 µM)	–	–	–	–	–
Cn1nnc(-c2ccc(-c3ccc(N4C[C@H](Cn5cncn5)OC4=O)cc3F)cn2)n1	2 (≈ 4.75 µM)	1 (≈ 2.37 µM)	> 30	–	2 (≈ 4.75 µM)	–	–	–	–	–
Cn1nnc(-c2ccc(-c3ccc(N4C[C@H](Cn5nccn5)OC4=O)cc3F)cn2)n1	16 (≈ 38 µM)	16 (≈ 38 µM)	–	–	16 (≈ 38 µM)	–	–	–	–	–
Cn1nnc(-c2ccc(-c3ccc(N4C[C@H](Cn5ccnn5)OC4=O)cc3F)cn2)n1	0.25 (≈ 0.593 µM)	0.125 (≈ 0.297 µM)	5.74	2 (≈ 4.75 µM)	0.25 (≈ 0.593 µM)	–	–	–	–	–
COCC(=O)NC[C@H]1CN(c2ccc(-c3ccc(-c4nnn(C)n4)nc3)c(F)c2)C(=O)O1	1 (≈ 2.27 µM)	0.5 (≈ 1.13 µM)	20.5	16 (≈ 36.2 µM)	1 (≈ 2.27 µM)	–	–	–	–	–
Cn1nnc(-c2ccc(-c3ccc(N4C[C@H](CNC(=O)c5ccco5)OC4=O)cc3F)cn2)n1	1 (≈ 2.16 µM)	0.5 (≈ 1.08 µM)	> 30	16 (≈ 34.5 µM)	1 (≈ 2.16 µM)	–	–	–	–	–
Cn1nnc(-c2ccc(-c3ccc(N4C[C@H](CNC(=O)c5cccs5)OC4=O)cc3F)cn2)n1	0.5 (≈ 1.04 µM)	0.5 (≈ 1.04 µM)	> 30	–	0.5 (≈ 1.04 µM)	–	–	–	–	–
Cn1nnc(-c2ccc(-c3ccc(N4C[C@H](CNC(=O)CO)OC4=O)cc3F)cn2)n1	1 (≈ 2.34 µM)	0.25 (≈ 0.585 µM)	> 30	–	1 (≈ 2.34 µM)	–	–	–	–	–
Cc1nnc(-c2ccc(-c3ccc(N4C[C@H](COc5ccon5)OC4=O)cc3F)cn2)o1	1 (≈ 2.29 µM)	0.5 (≈ 1.14 µM)	6.5	> 16	1 (≈ 2.29 µM)	–	–	–	–	–
Cc1nnc(-c2ccc(-c3ccc(N4C[C@H](Cn5ccnn5)OC4=O)cc3F)cn2)o1	0.25 (≈ 0.593 µM)	0.125 (≈ 0.297 µM)	> 30	2 (≈ 4.75 µM)	0.25 (≈ 0.593 µM)	–	–	–	–	–
Cn1nnc(-c2ccc(-c3ccc(N4C[C@H](COC(=O)[C@@H]5CCCN5)OC4=O)cc3F)cn2)n1.O=C(O)C(F)(F)F	–	–	–	–	–	76.4	65.2	81.9	0.2	solubility [8]: < 1.6 mg/mL
C[C@H](N)C(=O)OC[C@H]1CN(c2ccc(-c3ccc(-c4nnn(C)n4)nc3)c(F)c2)C(=O)O1.O=C(O)C(F)(F)F	–	–	–	–	–	90.7	87.8	97	6.3	solubility [8]: > 50 mg/mL
C[C@H](N)C(=O)OC[C@H]1CN(c2ccc(-c3ccc(-c4nnn(C)n4)nc3)c(F)c2)C(=O)O1.Cl	–	–	–	–	–	92.3	88.1	98	7.5	solubility [8]: > 50 mg/mL
Cn1nnc(-c2ccc(-c3ccc(N4C[C@H](COC(=O)CCN)OC4=O)cc3F)cn2)n1.O=C(O)C(F)(F)F	–	–	–	–	–	96.9	99.5	99.6	94.9	solubility [8]: 2.6 mg/mL
Cl.Cn1nnc(-c2ccc(-c3ccc(N4C[C@H](COC(=O)CCN)OC4=O)cc3F)cn2)n1	–	–	–	–	–	99.9	94.9	99.9	50.5	solubility [8]: 20.4 mg/mL
Cn1nnc(-c2ccc(-c3ccc(N4C[C@H](COC(=O)CN)OC4=O)cc3F)cn2)n1.O=C(O)C(F)(F)F	–	–	–	–	–	79.5	92.7	86.6	8.1	solubility [8]: 28 mg/mL
Cl.Cn1nnc(-c2ccc(-c3ccc(N4C[C@H](COC(=O)CN)OC4=O)cc3F)cn2)n1	–	–	–	–	–	85.7	93.3	95.1	11.6	–
CC(C)[C@H](N)C(=O)OC[C@H]1CN(c2ccc(-c3ccc(-c4nnn(C)n4)nc3)c(F)c2)C(=O)O1.O=C(O)C(F)(F)F	–	–	–	–	–	99.4	97.3	99.9	51.2	solubility [8]: 4.7 mg/mL
CC(C)[C@H](N)C(=O)OC[C@H]1CN(c2ccc(-c3ccc(-c4nnn(C)n4)nc3)c(F)c2)C(=O)O1.Cl	–	–	–	–	–	99.9	97.7	99.9	60.9	–
CC(=O)NC[C@H]1CN(c2ccc(-c3ccc(-c4nnnn4C)nc3)c(F)c2)C(=O)O1	0.78 (≈ 1.9 µM)	0.125 (≈ 0.304 µM)	–	–	0.78 (≈ 1.9 µM)	–	–	–	–	MIC (Streptococcus pneumoniae): 0.39 µg/mL (≈ 0.948 µM)
CN(C)CC1CN(c2ccc(-c3ccc(-c4nnn(C)n4)nc3)c(F)c2)C(=O)O1 (single isomer, unassigned)	8 (≈ 20.1 µM)	–	–	–	4 (≈ 10.1 µM)	–	–	–	–	–
CC(=O)NC[C@H]1CN(c2ccc(N3CCOCC3)c(F)c2)C(=O)O1 [LINEZOLID]	–	1 (≈ 2.96 µM)	9.4	8 (≈ 23.7 µM)	–	–	–	–	–	ED50 (Staphylococcus aureus [9]): 15.6 mg/kg; ED50 (Staphylococcus aureus [10]): 29.1 mg/kg; ED50 (Staphylococcus aureus [11]): 21.4 mg/kg; ED50 (Staphylococcus aureus [12]): 12.9 mg/kg
Cn1nnc(-c2ccc(-c3ccc(N4C[C@H](CO)OC4=O)cc3F)cn2)n1 [TEDIZOLID]	0.5 (≈ 1.35 µM)	0.125 (≈ 0.338 µM)	8.8	4 (≈ 10.8 µM)	0.5 (≈ 1.35 µM)	–	–	–	–	bioavailability [13]: 48.5%; AUC [14]: 49800 ng·h/mL; AUC [15]: 103 µg·h/mL; Tmax [16]: 2 h; Vd [17]: 0.512 L/kg; half-life [18]: 209 min; half-life [19]: 187 min; Cmax [20]: 4620 ng/mL; clearance [21]: 1.61 mL/min/kg
